SR-BI uptake up: SR-BI HDL lipid transfer activation. CHO ldlA[mSR-BI] cells, DiI-HDL uptake fluorescence, 3 h; 100 = double the neutral-control signal. activation, % at 12.5 µM. 0.096% of 320,000 active. AID 504775;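 active = mean replicate activation of at least 60% and every replicate at or above 60%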
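Material – SR-BI-overexpressing, LDLR-lacking CHO cells · Medium – BSA-supplemented, HEPES-buffered Ham's F12, pH 7.4 · Doses – single concentration · Times – compound with DiI-HDL co-incubation, 3 h at 37 °C · Measured by – bottom-read fluorescence, 550/595 nm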
UBC13 polyUb: human UBC13 polyubiquitination inhibition; P61088; UBC13 polyubiquitin chain formation, TR-FRET; AID 485273; 0.47% of 330,000 active; inhibition, % at 20 µM; in the data active = inhibition above about 45%, passing the limit was not always enough
Target sequence (P61088 whole entry, looked up): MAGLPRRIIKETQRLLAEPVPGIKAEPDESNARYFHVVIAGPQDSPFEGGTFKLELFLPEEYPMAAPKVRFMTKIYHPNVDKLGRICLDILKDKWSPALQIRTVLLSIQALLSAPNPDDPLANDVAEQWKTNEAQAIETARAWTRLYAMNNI
Neddyl block: blocks human cullin neddylation; TR-FRET cullin neddylation, biochemical; AID 651699; inhibition, % at 25 µM; 0.58% of 360,000 active; in the data active = inhibition above about 36%
SR-BI DiI inh: mouse SR-BI HDL lipid transfer inhibition; 0.96% of 320,000 active; Q61009; AID 488896; ldlA[mSR-BI] CHO cells, DiI-HDL uptake fluorescence, 3 h; inhibition, % at 12.5 µM;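 active = mean replicate inhibition of at least 70% and a set share of replicates each scoring 70 or more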
Each line names hits and unclear results; the compound was inactive in the other large screens. Rows were chosen to be rich in hits. Some 1.9% of all compounds tested hit in one or more screens of this group.

CCOC(=O)c1cc(-c2ccc(Cl)cc2)nc2c1c(C)nn2CCC#N	UBC13 polyUb inconclusive
Oc1ccc(C[C@H]2CNC(=S)N2C[C@H]2CCCN2C[C@H](Cc2ccccc2)N2C[C@H](Cc3ccc(O)cc3)N(CC3CCCCCC3)C2=S)cc1	none (no result: SR-BI uptake up, UBC13 polyUb, SR-BI DiI inh)
COc1cc(OC)c(NC(=O)c2ccco2)cc1Cl	none
COC(=O)c1cc(OC)c(OC)cc1NC(=O)c1cccc(OC)c1OC	SR-BI DiI inh 72
CCOc1ccc2oc(C(=O)N(C)CC(=O)Nc3ccc(OCC)c(OCC)c3)c(C)c2c1	SR-BI DiI inh 82
CCOc1ccc(NC(=O)CN2CCN(CC(=O)Nc3ccc(F)cc3)CC2)cc1	none
CCOC(=O)[C@]12CCCC=C1N(CCC1=CCCCC1)C(=O)[C@H](CC(=O)NCc1cccs1)C2	none (no result: SR-BI uptake up, UBC13 polyUb, SR-BI DiI inh)
O=C(Nc1cccc([N+](=O)[O-])c1)c1cc2ccccc2cc1O	SR-BI DiI inh 129
Oc1ccccc1N=Cc1c(O)ccc2ccccc12	SR-BI DiI inh 80.4
CC(C)[C@H](CO)N(Cc1cccc(F)c1)c1nc(Nc2cccc(Cl)c2)c2ncn(C(C)C)c2n1	none
Cc1c(NS(=O)(=O)c2cc(C(=O)Nc3ccc(F)cc3Cl)ccc2Cl)c(=O)n(-c2ccccc2)n1C	none (no result: UBC13 polyUb)
COc1ccccc1C(=O)NC(CCSC)C(=O)NNC(=O)c1ccccc1O (stereo not given)	SR-BI DiI inh 76
COc1ccccc1NS(=O)(=O)c1cc([N+](=O)[O-])ccc1N/N=C/c1c[nH]c2ccccc12	SR-BI DiI inh 83
CC1(C(=O)Nc2ccc3c(c2)OCO3)CCN1C(=O)c1ccco1 (stereo not given)	none (no result: SR-BI uptake up, UBC13 polyUb, SR-BI DiI inh)
COc1cc2c(cc1OC)CN(c1ccc([N+](=O)[O-])cc1Cl)CC2	SR-BI DiI inh 80
O=c1[nH]c2ccccc2nc1NCc1ccccc1	none
COc1ccc(OC)c(-c2cc(C(=O)Nc3c(C)nn(Cc4ccc(Cl)cc4)c3C)no2)c1	SR-BI DiI inh 78
COc1cccc(N=c2oc3ccccc3cc2-c2nc3ccccc3[nH]2)c1	Neddyl block 42
Cc1ccc(S(=O)(=O)c2cnc(-c3ccccc3)nc2N2CCCCC2)cc1	none
Cc1cc(NC(=O)c2ccc(C)s2)n(-c2nc3ccccc3[nH]2)n1	SR-BI DiI inh 72
COc1cccc(N2CCN(S(=O)(=O)c3ccc4ccccc4c3)CC2)c1	none
Cc1ccccc1CN1C(=O)[C@@H]2Cc3c([nH]c4ccccc34)C(C)(C)N2C1=O	none
Cc1cccc(C)c1OCC(O)CN1CCC(CN2C(=O)c3cccc4cccc(c34)C2=O)CC1 (stereo not given)	none
COc1ccc(-c2oc3ccc(-c4ccc(OC)nc4)cc3c2-c2ccc(OC)cc2)cc1	none (not shown: Neddyl block)
OC(c1ccc(Cl)cc1)c1ncc(-c2ccccc2Cl)[nH]1 (stereo not given)	none (no result: SR-BI uptake up, UBC13 polyUb, SR-BI DiI inh)
N/C(=N\N=C\c1ccco1)SC1CC(=O)N(c2ccc(C(=O)O)cc2)C1=O (stereo not given)	SR-BI uptake up 60
Cc1cc(CNC(=O)c2cccc3c2C(=O)c2ccc(-c4ccc(F)cc4OCc4ccccc4)cc2S3(=O)=O)c(C(F)(F)F)o1	SR-BI DiI inh 90
CC(Nc1nc(-c2cccc(Br)c2)cs1)c1nc2cc(Cl)c(N3CCCCC3)cc2n1CCOCCO (stereo not given)	SR-BI DiI inh 75
CCCC(C)C(=O)Nc1nc(C)c(-c2csc(Nc3ccc(Cl)cc3)n2)s1 (stereo not given)	SR-BI DiI inh 85
CCCS(=O)(=O)NC(=O)C1(C)CCN(C(=O)Cc2ccc(F)cc2)C1 (stereo not given)	none (no result: SR-BI uptake up, UBC13 polyUb, SR-BI DiI inh)
CCOc1ccc(N(C(C)C(=O)Nc2cccnc2)S(C)(=O)=O)cc1 (stereo not given)	none
Cc1ccc2nc(C(Cl)(Cl)Cl)nc(N/N=C/c3ccc([N+](=O)[O-])cc3)c2c1	SR-BI DiI inh 91 (no result: UBC13 polyUb)
CCSc1ccc([C@@H]2[C@@H]3C(=O)N(C)C(=O)[C@@H]3[C@]3(C(=O)OC)CCCCN23)cc1OC	SR-BI uptake up 67
CCOC(=O)C1=C(c2ccccc2)NC(=S)NC1C (stereo not given)	SR-BI DiI inh 72
Cc1cc(NC(=O)/C=C/c2cccc(F)c2)n(-c2nc3ccccc3[nH]2)n1	SR-BI DiI inh 95
O=[N+]([O-])c1ccccc1N/N=C/c1ccccc1	none
CCOc1ccc(N(C(=O)c2snc(C(N)=O)c2N)C(C(=O)NCC2CCCO2)c2ccco2)cc1 (stereo not given)	UBC13 polyUb 79
CCOC(=O)C1=C(COC(=O)CCOc2ccccc2C)NC(=O)NC1C (stereo not given)	none
CCOC(=O)c1[nH]c2ccc(OC)cc2c1NC(=S)N1CCN(c2cccc(C)c2C)CC1	SR-BI DiI inh 73
NC(=S)N=Nc1c(O)n(CC(=O)Nc2ccccc2)c2ccccc12	none
CCOc1ccc(NC(=O)CN(C)C(=O)CC(NC(=O)c2ccccc2)c2ccccc2)cc1OCC (stereo not given)	none
